Assay results as given in ChEMBL document CHEMBL1764968, “Structural simplification of bioactive natural products with multicomponent synthesis. 3. Fused uracil-containing heterocycles as novel topoisomerase-targeting agents” (2011).
Calls of active or inactive are those of the source. No cut-off for these calls is given here.

How the values were obtained:
[1] = biological target: DNA topoisomerase 2-alpha (Homo sapiens) (UniProt P11388); experiment: Inhibition of human DNA topoisomerase 2-mediated decatenation of catenated kinetoplast DNA at 5 uM after 1 hr by agarose gel electrophoresis
Outline: (§1)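 0.2 μg catenated kinetoplast DNA incubated 1 h at 37 °C with compound in 50 mM Tris-Cl pH 8.0, 150 mM NaCl, 10 mM MgCl2, 5 mM ATP, 0.5 mM DTT, 30 μg/mL BSA. Doxorubicin 5 μM as positive control. Stopped with SDS/proteinase K, 30 min at 37 °C. Run on 1% agarose (55 V, 2 h), stained with ethidium bromide.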

[2] = Cytotoxicity against human U373 cells after 72 hrs by MTT assay; type: functional, U-373MG ATCC; settings: U373 MG
Outline: (§2)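 Cells plated 24 h in 96-well plates at 10,000–40,000 cells/mL depending on line. U373 grown in MEM, other lines in RPMI, both with 5% heat-inactivated FCS. Cells exposed to compounds (or none, control) for 72 h. MTT reduction to formazan read at 570 nm against 630 nm reference. Sextuplicate per condition.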

[3] = biological target: T1, DNA topoisomerase 1 (Homo sapiens) (UniProt P11387); experiment: Effect on human DNA topoisomerase 1-mediated supercoiled pGEM1 plasmid DNA cleavage complex stabilization at up to 100 uM by agarose gel electrophoresis
T1 sequence (whole entry): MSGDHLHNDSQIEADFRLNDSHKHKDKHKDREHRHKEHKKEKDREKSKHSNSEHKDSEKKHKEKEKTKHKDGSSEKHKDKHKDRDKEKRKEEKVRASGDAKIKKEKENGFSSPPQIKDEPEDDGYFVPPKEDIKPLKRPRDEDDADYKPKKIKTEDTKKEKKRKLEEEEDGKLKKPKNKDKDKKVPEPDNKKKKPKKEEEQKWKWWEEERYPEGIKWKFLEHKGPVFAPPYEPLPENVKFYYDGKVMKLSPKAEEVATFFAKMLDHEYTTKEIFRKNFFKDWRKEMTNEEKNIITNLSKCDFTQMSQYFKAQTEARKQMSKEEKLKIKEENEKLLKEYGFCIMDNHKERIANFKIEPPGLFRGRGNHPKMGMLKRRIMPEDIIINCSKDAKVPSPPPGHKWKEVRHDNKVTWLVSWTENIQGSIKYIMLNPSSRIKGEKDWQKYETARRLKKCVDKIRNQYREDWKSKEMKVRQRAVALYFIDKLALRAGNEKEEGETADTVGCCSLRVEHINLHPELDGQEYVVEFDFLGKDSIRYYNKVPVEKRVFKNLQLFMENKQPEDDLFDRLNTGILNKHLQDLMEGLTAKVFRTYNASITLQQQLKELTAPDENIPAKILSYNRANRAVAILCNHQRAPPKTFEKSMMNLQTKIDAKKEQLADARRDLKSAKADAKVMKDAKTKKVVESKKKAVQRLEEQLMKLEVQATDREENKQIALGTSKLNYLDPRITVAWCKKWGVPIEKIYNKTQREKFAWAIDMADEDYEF

MCF7 = experiment: Cytotoxicity against human MCF7 cells after 72 hrs by MTT assay; type: functional; settings: MCF7, 72 h; outline: as §2
A549 = experiment: Cytotoxicity against human A549 cells after 72 hrs by MTT assay; type: functional; settings: A549, 72 h; outline: as §2
HeLa = experiment: Cytotoxicity against human HeLa cells after 72 hrs by MTT assay; type: functional; outline: as §2
Jurkat = experiment: Cytotoxicity against human Jurkat cells after 72 hrs by MTT assay; type: functional; outline: as §2
[4] = biological target: T1, DNA topoisomerase 1 (Homo sapiens); experiment: Inhibition of human DNA topoisomerase 1-mediated relaxation of supercoiled pGEM1 plasmid DNA at 250 uM after 30 mins by agarose gel electrophoresis
Outline: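 Enzyme source: nuclear extract of MCF-7 cells (0.1 μL). 250 ng supercoiled pGEM1 plasmid incubated 30 min at 37 °C with compound (10–250 μM) in 10 mM Tris pH 7.9, 100 mM KCl, 10 mM MgCl2, 0.5 mM DTT, 0.5 mM EDTA, 0.03 mg/mL BSA. Camptothecin 100 μM as positive control. Stopped with SDS/proteinase K, 30 min at 37 °C. Run on 1% agarose, stained with ethidium bromide.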

U-373MG ATCC = experiment: Cytostatic activity against human U373 cells assessed as morphological changes after 72 hrs by phase contrast microscopy; type: functional, cell-based
PC-3 = experiment: Cytotoxicity against human PC3 cells after 72 hrs by MTT assay; type: functional; settings: PC-3, 72 h; outline: as §2
[5] = biological target: DNA topoisomerase 2-alpha (Homo sapiens) (UniProt P11388); experiment: Inhibition of human DNA topoisomerase 2-mediated decatenation of catenated kinetoplast DNA at 1 uM after 1 hr by agarose gel electrophoresis; outline: as §1
SK-MEL = experiment: Cytotoxicity against human SK-MEL cells after 72 hrs by MTT assay; type: functional; outline: as §2
LoVo = experiment: Cytotoxicity against human LoVo cells after 72 hrs by MTT assay; type: functional; outline: as §2

DNA topoisomerase 2-alpha (Homo sapiens), sequence (P11388 whole entry): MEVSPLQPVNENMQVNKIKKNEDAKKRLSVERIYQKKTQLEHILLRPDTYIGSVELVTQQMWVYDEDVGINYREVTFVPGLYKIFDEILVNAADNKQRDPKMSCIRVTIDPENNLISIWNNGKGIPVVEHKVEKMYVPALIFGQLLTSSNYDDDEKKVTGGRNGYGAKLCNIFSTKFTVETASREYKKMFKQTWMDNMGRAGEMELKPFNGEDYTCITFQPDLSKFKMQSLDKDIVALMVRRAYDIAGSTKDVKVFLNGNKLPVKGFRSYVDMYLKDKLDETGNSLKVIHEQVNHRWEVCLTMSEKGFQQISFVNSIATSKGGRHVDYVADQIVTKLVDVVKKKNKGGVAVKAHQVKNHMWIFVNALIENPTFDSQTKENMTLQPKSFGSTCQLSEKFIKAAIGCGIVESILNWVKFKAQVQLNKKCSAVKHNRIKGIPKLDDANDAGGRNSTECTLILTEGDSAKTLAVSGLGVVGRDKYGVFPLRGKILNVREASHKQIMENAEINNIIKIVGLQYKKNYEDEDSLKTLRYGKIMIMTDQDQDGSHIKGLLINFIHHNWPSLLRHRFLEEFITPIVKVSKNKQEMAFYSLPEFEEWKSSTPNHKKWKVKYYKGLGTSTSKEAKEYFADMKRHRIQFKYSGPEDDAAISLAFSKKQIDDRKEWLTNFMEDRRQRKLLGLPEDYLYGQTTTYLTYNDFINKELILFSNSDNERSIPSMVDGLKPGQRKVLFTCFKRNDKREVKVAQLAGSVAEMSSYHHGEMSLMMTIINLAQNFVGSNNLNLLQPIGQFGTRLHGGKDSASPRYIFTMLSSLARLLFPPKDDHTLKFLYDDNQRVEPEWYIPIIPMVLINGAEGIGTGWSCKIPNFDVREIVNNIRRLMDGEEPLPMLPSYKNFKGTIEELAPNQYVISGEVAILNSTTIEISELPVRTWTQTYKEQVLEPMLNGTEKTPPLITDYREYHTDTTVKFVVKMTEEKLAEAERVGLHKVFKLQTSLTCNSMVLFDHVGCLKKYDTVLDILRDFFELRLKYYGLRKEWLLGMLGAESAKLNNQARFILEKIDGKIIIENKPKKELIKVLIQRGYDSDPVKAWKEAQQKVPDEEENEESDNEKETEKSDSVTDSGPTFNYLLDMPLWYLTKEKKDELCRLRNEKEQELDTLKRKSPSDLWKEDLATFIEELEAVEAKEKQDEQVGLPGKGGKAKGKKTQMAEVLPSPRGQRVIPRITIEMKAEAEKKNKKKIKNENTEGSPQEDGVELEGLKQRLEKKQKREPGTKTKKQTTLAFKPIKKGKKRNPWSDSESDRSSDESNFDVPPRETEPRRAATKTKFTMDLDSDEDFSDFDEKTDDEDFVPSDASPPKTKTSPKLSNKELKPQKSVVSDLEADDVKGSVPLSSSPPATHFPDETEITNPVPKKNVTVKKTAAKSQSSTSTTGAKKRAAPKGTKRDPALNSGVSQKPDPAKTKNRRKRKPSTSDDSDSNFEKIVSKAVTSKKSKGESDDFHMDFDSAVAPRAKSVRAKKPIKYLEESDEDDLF

In the case of COc1cccc2c1C(=O)c1c(O)c3c(c(O)c1C2=O)C[C@@](O)(C(=O)CO)C[C@@H]3O[C@H]1C[C@H](N)[C@H](O)[C@H](C)O1, the inhibition [1] is reported as “Active”.

For CSc1ccc(-c2c3c(nc4[nH]c(=O)[nH]c(=O)c24)-c2ccccc2C3=O)cc1, the GI50 [2] was 100 nM, the Activity [3] was “inactive” and the GI50 (MCF7) was 450 nM. The GI50 (A549) was 610 nM, the GI50 (HeLa) was 170 nM and the GI50 (Jurkat) was 50 nM. For the same molecule, the inhibition [4] was “Active”, the inhibition [1] was “Active” and the Activity (U-373MG ATCC) was “Active”. The GI50 (PC-3) was 190 nM, the inhibition [5] was “Active” and the GI50 (SK-MEL) was 230 nM. The GI50 (LoVo) was 290 nM.

In the case of CSc1ccc(C2C3=C(Nc4[nH]c(=O)[nH]c(=O)c42)c2ccccc2C3=O)cc1 (configuration not stated), the GI50 [2] is reported as 100 nM, the Activity [3] is reported as “inactive” and the GI50 (MCF7) is reported as 360 nM. For the same molecule, the GI50 (A549) was 470 nM, the GI50 (HeLa) was 370 nM and the GI50 (Jurkat) was 190 nM. The inhibition [4] was “Active”, the Activity (U-373MG ATCC) was “Active” and the GI50 (PC-3) was 400 nM. For the same molecule, the GI50 (SK-MEL) was 1800 nM and the GI50 (LoVo) was 490 nM.

With Cc1ccc(-c2c3c(nc4[nH]c(=O)[nH]c(=O)c24)-c2ccccc2C3=O)cc1C the GI50 [2] was 500 nM, the Activity [3] was “inactive” and the GI50 (MCF7) was 190 nM. The GI50 (A549) was 140 nM, the GI50 (HeLa) was 190 nM and the GI50 (Jurkat) was 170 nM. For the same molecule, the inhibition [1] was “Active”, the Activity (U-373MG ATCC) was “Active” and the GI50 (PC-3) was 480 nM. The inhibition [5] was “Active”, the GI50 (SK-MEL) was 450 nM and the GI50 (LoVo) was 330 nM.
